Experimental data from ChEMBL document CHEMBL2384906, “Biological activity, design, synthesis and structure activity relationship of some novel derivatives of curcumin containing sulfonamides” (Eur J Med Chem, 2013).
≈ marks a conversion by molar mass, not a printed value. Calls of active or inactive are those of the source. No cut-off for these calls is given here.

Columns and labels:
Escherichia coli [1] = experiment: Antimicrobial activity against Escherichia coli ATCC 35218 assessed as diameter of inhibition zone at 40 uM after 24 hrs by Kirby -Baur disc diffusion method; type: functional; details: ATCC 35218, 24 h, read-out: DIZ
Summary of the method: (§1)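 Kirby-Bauer disc diffusion was used. Acetone stocks (160 µM) were serially doubled down to 80, 40 and 20 µM. 4 µL of each went onto 5 mm sterile paper discs, which were dried 30 min at 50 °C. Inoculum was 1.5 × 10⁸ CFU/mL diluted to 3 × 10² CFU/mL, and 50 µL was spread on Mueller-Hinton agar. After 24 h at 37 °C the inhibition-zone diameter was measured. Ciprofloxacin served as positive control.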

Staphylococcus aureus [2] = experiment: Antimicrobial activity against Staphylococcus aureus ATCC 11632 after 24 hrs by broth micro serial dilution method; type: functional; details: ATCC 11632, 24 h
Summary of the method: (§2)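 This was broth microdilution in autoclaved Mueller-Hinton broth. 150 µL of compound per well was serially diluted […], and 50 µL of test organism was added. Plates were incubated 24 h at 37 °C and optical density was read.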

Bacillus cereus [3] = experiment: Antimicrobial activity against Bacillus cereus MTCC 7350 assessed as diameter of inhibition zone at 20 uM after 24 hrs by Kirby -Baur disc diffusion method; type: functional; summary of the method: as §1
Aspergillus niger [4] = experiment: Antifungal activity against Aspergillus niger MTCC 1108 assessed as zone of inhibition at 80 uM after 48 hrs by disc diffusion method; type: functional; details: MTCC 1108, 48 h, read-out: IZ
Summary of the method: (§3)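 Spores from 4-day potato dextrose agar cultures, suspended in sterile water at 1.5 × 10⁵ CFU/mL. 0.2 mL was spread on potato dextrose agar. 5 mm filter-paper discs soaked with test compound were laid on the lawn. Incubation was 48 h at 28 °C, then the inhibition zone was measured in mm. Fluconazole was the positive control and acetone the negative control.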

Escherichia coli [5] = experiment: Antimicrobial activity against Escherichia coli ATCC 35218 after 24 hrs by broth micro serial dilution method; type: functional; details: ATCC 35218, 24 h; summary of the method: as §2
Curvularia lunata [6] = experiment: Antifungal activity against Curvularia lunata MTCC 581 assessed as zone of inhibition at 80 uM after 48 hrs by disc diffusion method; type: functional; details: MTCC 581, 48 h, read-out: IZ; summary of the method: as §3
Salmonella typhi [7] = experiment: Antimicrobial activity against Salmonella typhi ATCC 23564 assessed as diameter of inhibition zone at 80 uM after 24 hrs by Kirby -Baur disc diffusion method; type: functional, Salmonella enterica subsp. enterica serovar Typhi; details: Salmonella enterica, ATCC 23564, 24 h; read-out: DIZ
Aspergillus niger [8] = experiment: Antifungal activity against Aspergillus niger MTCC 1108 after 48 hrs; type: functional; details: MTCC 1108, 48 h
Trichoderma viride [9] = experiment: Antifungal activity against Trichoderma viride MTCC 1107 after 48 hrs; type: functional; details: MTCC 1107, 48 h
Aspergillus flavus [10] = experiment: Antifungal activity against Aspergillus flavus MTCC 1021 after 48 hrs; type: functional; details: MTCC 1021, 48 h
Bacillus cereus [11] = experiment: Antimicrobial activity against Bacillus cereus MTCC 7350 assessed as diameter of inhibition zone at 40 uM after 24 hrs by Kirby -Baur disc diffusion method; type: functional; details: MTCC 7350, 24 h, read-out: DIZ; summary of the method: as §1
Pseudomonas aeruginosa [12] = experiment: Antimicrobial activity against Pseudomonas aeruginosa ATCC 15499 assessed as diameter of inhibition zone at 80 uM after 24 hrs by Kirby -Baur disc diffusion method; type: functional; details: ATCC 15499, 24 h, read-out: DIZ; summary of the method: as §1
Aspergillus flavus [13] = experiment: Antifungal activity against Aspergillus flavus MTCC 1021 assessed as zone of inhibition at 80 uM after 48 hrs by disc diffusion method; type: functional; details: MTCC 1021, 48 h, read-out: IZ; summary of the method: as §3
Curvularia lunata [14] = experiment: Antifungal activity against Curvularia lunata MTCC 581 assessed as zone of inhibition at 40 uM after 48 hrs by disc diffusion method; type: functional; details: MTCC 581, 48 h, read-out: IZ; summary of the method: as §3
Pseudomonas aeruginosa [15] = experiment: Antimicrobial activity against Pseudomonas aeruginosa ATCC 15499 after 24 hrs by broth micro serial dilution method; type: functional; details: ATCC 15499, 24 h; summary of the method: as §2
Mus musculus = experiment: Antiinflammatory activity in mouse assessed as inhibition of carrageenan-induced increase in paw volume at 200 mg/kg administered 1 hr prior to carrageenan challenge measured after 3 hrs relative to control; type: functional
Summary of the method: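 Mice were fasted 2 h and placed in groups of five. Controls received saline i.p. Phenylbutazone was given at 100 mg/kg i.p., curcumin at 200 mg/kg i.p., and derivatives at 200 mg/kg. After 1 h, 0.1 mL of 1% carrageenan in saline was injected subplantar into the right hind paw. Paw volume was followed by plethysmometer for 3 h, and % inhibition was calculated as (Vc − Vt)/Vc × 100.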

Pseudomonas aeruginosa [16] = experiment: Antimicrobial activity against Pseudomonas aeruginosa ATCC 15499 assessed as diameter of inhibition zone at 40 uM after 24 hrs by Kirby -Baur disc diffusion method; type: functional; details: ATCC 15499, 24 h, read-out: DIZ; summary of the method: as §1
Trichoderma viride [17] = experiment: Antifungal activity against Trichoderma viride MTCC 1107 assessed as zone of inhibition at 80 uM after 48 hrs by disc diffusion method; type: functional; details: MTCC 1107, 48 h, read-out: IZ; summary of the method: as §3
HCT-116 = experiment: Cytotoxicity against human HCT116 cells after 24 hrs by MTT assay; type: functional, cell-based
Summary of the method: (§4)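 The MTT assay seeded 5 × 10⁴ cells per well and grew them 24 h in RPMI 1640 with compound at 2.5–200 µM. Medium without cells was the blank and adriamycin the positive control. MTT was added for 4 h at 37 °C, formazan was solubilised, and absorbance was read at 570 nm. IC50 is the concentration that cuts viability 50% against untreated cells.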

Curvularia lunata [18] = experiment: Antifungal activity against Curvularia lunata MTCC 581 assessed as zone of inhibition at 20 uM after 48 hrs by disc diffusion method; type: functional; details: MTCC 581, 48 h, read-out: IZ; summary of the method: as §3
Staphylococcus aureus [19] = experiment: Antimicrobial activity against Staphylococcus aureus ATCC 11632 assessed as diameter of inhibition zone at 20 uM after 24 hrs by Kirby -Baur disc diffusion method; type: functional; details: ATCC 11632, 24 h, read-out: DIZ; summary of the method: as §1
Trichoderma viride [20] = experiment: Antifungal activity against Trichoderma viride MTCC 1107 assessed as zone of inhibition at 20 uM after 48 hrs by disc diffusion method; type: functional; details: MTCC 1107, 48 h, read-out: IZ; summary of the method: as §3
Escherichia coli [21] = experiment: Antimicrobial activity against Escherichia coli ATCC 35218 assessed as diameter of inhibition zone at 80 uM after 24 hrs by Kirby -Baur disc diffusion method; type: functional; details: ATCC 35218, 24 h, read-out: DIZ; summary of the method: as §1
Aspergillus flavus [22] = experiment: Antifungal activity against Aspergillus flavus MTCC 1021 assessed as zone of inhibition at 20 uM after 48 hrs by disc diffusion method; type: functional; summary of the method: as §3
Staphylococcus aureus [23] = experiment: Antimicrobial activity against Staphylococcus aureus ATCC 11632 assessed as diameter of inhibition zone at 40 uM after 24 hrs by Kirby -Baur disc diffusion method; type: functional; details: ATCC 11632, 24 h, read-out: DIZ; summary of the method: as §1
Aspergillus flavus [24] = experiment: Antifungal activity against Aspergillus flavus MTCC 1021 assessed as zone of inhibition at 40 uM after 48 hrs by disc diffusion method; type: functional; details: MTCC 1021, 48 h, read-out: IZ; summary of the method: as §3
Trichoderma viride [25] = experiment: Antifungal activity against Trichoderma viride MTCC 1107 assessed as zone of inhibition at 40 uM after 48 hrs by disc diffusion method; type: functional; details: MTCC 1107, 48 h, read-out: IZ; summary of the method: as §3
Aspergillus niger [26] = experiment: Antifungal activity against Aspergillus niger MTCC 1108 assessed as zone of inhibition at 20 uM after 48 hrs by disc diffusion method; type: functional; details: MTCC 1108, 48 h, read-out: IZ; summary of the method: as §3
HepG2 = experiment: Cytotoxicity against human HepG2 cells after 24 hrs by MTT assay; type: functional, cell-based; summary of the method: as §4
Salmonella typhi [27] = experiment: Antimicrobial activity against Salmonella typhi ATCC 23564 after 24 hrs by broth micro serial dilution method; type: functional, Salmonella enterica subsp. enterica serovar Typhi; details: Salmonella enterica, ATCC 23564, 24 h
QG-56 = experiment: Cytotoxicity against human QG56 cells after 24 hrs by MTT assay; type: functional, cell-based; summary of the method: as §4
Salmonella typhi [28] = experiment: Antimicrobial activity against Salmonella typhi ATCC 23564 assessed as diameter of inhibition zone at 40 uM after 24 hrs by Kirby -Baur disc diffusion method; type: functional, Salmonella enterica subsp. enterica serovar Typhi; details: Salmonella enterica, ATCC 23564, 24 h; read-out: DIZ
Aspergillus niger [29] = experiment: Antifungal activity against Aspergillus niger MTCC 1108 assessed as zone of inhibition at 40 uM after 48 hrs by disc diffusion method; type: functional; details: MTCC 1108, 48 h, read-out: IZ; summary of the method: as §3
Bacillus cereus [30] = experiment: Antimicrobial activity against Bacillus cereus MTCC 7350 assessed as diameter of inhibition zone at 80 uM after 24 hrs by Kirby -Baur disc diffusion method; type: functional; details: MTCC 7350, 24 h, read-out: DIZ; summary of the method: as §1
Pseudomonas aeruginosa [31] = experiment: Antimicrobial activity against Pseudomonas aeruginosa ATCC 15499 assessed as diameter of inhibition zone at 20 uM after 24 hrs by Kirby -Baur disc diffusion method; type: functional; details: ATCC 15499, 24 h, read-out: DIZ; summary of the method: as §1
Bacillus cereus [32] = experiment: Antimicrobial activity against Bacillus cereus MTCC 7350 after 24 hrs by broth micro serial dilution method; type: functional; details: MTCC 7350, 24 h; summary of the method: as §2
Escherichia coli [33] = experiment: Antimicrobial activity against Escherichia coli ATCC 35218 assessed as diameter of inhibition zone at 20 uM after 24 hrs by Kirby -Baur disc diffusion method; type: functional; details: ATCC 35218, 24 h, read-out: DIZ; summary of the method: as §1
Staphylococcus aureus [34] = experiment: Antimicrobial activity against Staphylococcus aureus ATCC 11632 assessed as diameter of inhibition zone at 80 uM after 24 hrs by Kirby -Baur disc diffusion method; type: functional; details: ATCC 11632, 24 h, read-out: DIZ; summary of the method: as §1
Salmonella typhi [35] = experiment: Antimicrobial activity against Salmonella typhi ATCC 23564 assessed as diameter of inhibition zone at 20 uM after 24 hrs by Kirby -Baur disc diffusion method; type: functional, Salmonella enterica subsp. enterica serovar Typhi; details: Salmonella enterica, ATCC 23564, 24 h; read-out: DIZ
HeLa = experiment: Cytotoxicity against human HeLa cells after 24 hrs by MTT assay; type: functional, cell-based; summary of the method: as §4
Curvularia lunata [36] = experiment: Antifungal activity against Curvularia lunata MTCC 581 after 48 hrs; type: functional; details: MTCC 581, 48 h

SMILES: COc1cc(/C=C/C(O)=C/C(/C=C/c2ccc(O)c(OC)c2)=N/c2ccc(S(=O)(=O)Nc3nc(C)cc(C)n3)cc2)ccc1O
- zone of inhibition at 40 µM (Escherichia coli [1]): 21 mm
- MIC (Staphylococcus aureus [2]): 20 µM (≈ 12.6 µg/mL)
- diameter of the inhibition zone (DIZ) (Bacillus cereus [3]): inactive
- zone of inhibition at 80 µM (Aspergillus niger [4]): 16 mm
- MIC (Escherichia coli [5]): 20 µM (≈ 12.6 µg/mL)
- zone of inhibition at 80 µM (Curvularia lunata [6]): 19 mm
- zone of inhibition at 80 µM (Salmonella typhi [7]): 17 mm
- MIC (Aspergillus niger [8]): 20 µM (≈ 12.6 µg/mL)
- MIC (Trichoderma viride [9]): 20 µM (≈ 12.6 µg/mL)
- MIC (Aspergillus flavus [10]): > 80 µM
- zone of inhibition at 40 µM (Bacillus cereus [11]): 9 mm
- zone of inhibition at 80 µM (Pseudomonas aeruginosa [12]): 19 mm
- zone of inhibition at 80 µM (Aspergillus flavus [13]): 11 mm
- zone of inhibition at 40 µM (Curvularia lunata [14]): 16 mm
- MIC (Pseudomonas aeruginosa [15]): 20 µM (≈ 12.6 µg/mL)
- inhibition in vivo at 200 mg/kg (Mus musculus): 38.7%
- zone of inhibition at 40 µM (Pseudomonas aeruginosa [16]): 16 mm
- zone of inhibition at 80 µM (Trichoderma viride [17]): 22 mm
- IC50 (HCT-116): 25 µM
- zone of inhibition at 20 µM (Curvularia lunata [18]): 12 mm
- zone of inhibition at 20 µM (Staphylococcus aureus [19]): 16 mm
- zone of inhibition at 20 µM (Trichoderma viride [20]): 18 mm
- zone of inhibition at 80 µM (Escherichia coli [21]): 23 mm
- inhibition zone (IZ) (Aspergillus flavus [22]): inactive
- zone of inhibition at 40 µM (Staphylococcus aureus [23]): 18 mm
- zone of inhibition at 40 µM (Aspergillus flavus [24]): 9 mm
- zone of inhibition at 40 µM (Trichoderma viride [25]): 19 mm
- zone of inhibition at 20 µM (Aspergillus niger [26]): 12 mm
- IC50 (HepG2): 25 µM
- MIC (Salmonella typhi [27]): 20 µM (≈ 12.6 µg/mL)
- IC50 (QG-56): 50 µM
- zone of inhibition at 40 µM (Salmonella typhi [28]): 14 mm
- zone of inhibition at 40 µM (Aspergillus niger [29]): 14 mm
- zone of inhibition at 80 µM (Bacillus cereus [30]): 12 mm
- zone of inhibition at 20 µM (Pseudomonas aeruginosa [31]): 10 mm
- MIC (Bacillus cereus [32]): 20 µM (≈ 12.6 µg/mL)
- zone of inhibition at 20 µM (Escherichia coli [33]): 21 mm
- zone of inhibition at 80 µM (Staphylococcus aureus [34]): 22 mm
- zone of inhibition at 20 µM (Salmonella typhi [35]): 10 mm
- IC50 (HeLa): 25 µM
- MIC (Curvularia lunata [36]): 20 µM (≈ 12.6 µg/mL)
